Measurements: ChEMBL document CHEMBL5303300, “EUbOPEN Chemogenomics Library - Multiplex” (2023)
Where “and” joins values, the source holds several entries; their conditions need not be identical. Equal entries are not always repeated.

Tested on: Fibroblast
Assay: Multiplex assay against human fibroblast
Type: toxicity, cell-based
Details: number of replicates 2
Outline: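 Values for tubulin, mitochondrial-mass and membrane-permeability phenotypes are per cents of cells with healthy nuclei. These cells were identified by CellPathfinder machine-learning gating of live cells that had been stained at seeding with Hoechst33342, BioTracker Green Microtubule Cytoskeleton Dye, MitoTracker Red and Annexin V Alexa Fluor 680 and imaged on a CQ1 microscope at 37°C and 5% CO2 after compound addition. The gating first set Hoechst high-intensity objects apart from normal cells, then split normal cells into healthy, pyknosed or fragmented nuclei, and pyknosed cells into mitotic or apoptotic.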

[1] = 12 h, 1 µM, compound concentration 1 uM
[2] = 12 h, 10 µM, compound concentration 10 uM
[3] = 24 h, 1 µM, compound concentration 1 uM
[4] = 24 h, 10 µM, compound concentration 10 uM
[5] = 48 h, 1 µM, compound concentration 1 uM
[6] = 48 h, 10 µM, compound concentration 10 uM

CNc1ncc2cc(-c3ccc(-c4cccc(C)n4)cc3Cl)c(=O)n(C[C@H]3OC[C@H](N)CO3)c2n1
Population Apoptotic (%) [1]: 43% and 42%
Population Fragmented Nuclei (%) [1]: 9% and 17%
Population Healthy Nuclei (%) [1]: 51% and 52%
Population Hoechst High Intensity Objects (%) [1]: 0%
Population Membrane Permeable-Phenotype (%) [1]: 10%
Population Mitochondria Different-Phenotype (%) [1]: 0%
Population Mitotic Cells (%) [1]: 56% and 57%
Population Normal (%) [1]: 100%
Population Pyknosed Nuclei (%) [1]: 39% and 30%
Population Tubulin-Different-Phenotype (%) [1]: 21% and 18%
Total Cell Count [1]: 176 and 246
Population Apoptotic (%) [2]: 44% and 35%
Population Fragmented Nuclei (%) [2]: 22% and 26%
Population Healthy Nuclei (%) [2]: 26% and 28%
Population Hoechst High Intensity Objects (%) [2]: 1% and 7%
Population Membrane Permeable-Phenotype (%) [2]: 23% and 16%
Population Mitochondria Different-Phenotype (%) [2]: 0%
Population Mitotic Cells (%) [2]: 55% and 64%
Population Normal (%) [2]: 98% and 92%
Population Pyknosed Nuclei (%) [2]: 50% and 45%
Population Tubulin-Different-Phenotype (%) [2]: 55% and 51%
Total Cell Count [2]: 227 and 323
Population Apoptotic (%) [3]: 41% and 67%
Population Fragmented Nuclei (%) [3]: 14% and 21%
Population Healthy Nuclei (%) [3]: 56%
Population Hoechst High Intensity Objects (%) [3]: 0%
Population Membrane Permeable-Phenotype (%) [3]: 25% and 13%
Population Mitochondria Different-Phenotype (%) [3]: 0%
Population Mitotic Cells (%) [3]: 58% and 32%
Population Normal (%) [3]: 100% and 99%
Population Pyknosed Nuclei (%) [3]: 28% and 21%
Population Tubulin-Different-Phenotype (%) [3]: 29% and 15%
Total Cell Count [3]: 179 and 248
Population Apoptotic (%) [4]: 45% and 65%
Population Fragmented Nuclei (%) [4]: 27% and 23%
Population Healthy Nuclei (%) [4]: 34% and 36%
Population Hoechst High Intensity Objects (%) [4]: 7% and 4%
Population Membrane Permeable-Phenotype (%) [4]: 31% and 34%
Population Mitochondria Different-Phenotype (%) [4]: 5% and 4%
Population Mitotic Cells (%) [4]: 54% and 34%
Population Normal (%) [4]: 92% and 95%
Population Pyknosed Nuclei (%) [4]: 38% and 39%
Population Tubulin-Different-Phenotype (%) [4]: 37% and 59%
Total Cell Count [4]: 304 and 248
Population Apoptotic (%) [5]: 61% and 86%
Population Fragmented Nuclei (%) [5]: 22% and 24%
Population Healthy Nuclei (%) [5]: 64% and 66%
Population Hoechst High Intensity Objects (%) [5]: 0%
Population Membrane Permeable-Phenotype (%) [5]: 36% and 19%
Population Mitochondria Different-Phenotype (%) [5]: 0%
Population Mitotic Cells (%) [5]: 38% and 13%
Population Normal (%) [5]: 100%
Population Pyknosed Nuclei (%) [5]: 12% and 9%
Population Tubulin-Different-Phenotype (%) [5]: 39% and 19%
Total Cell Count [5]: 171 and 237
Population Apoptotic (%) [6]: 42% and 24%
Population Fragmented Nuclei (%) [6]: 19% and 28%
Population Healthy Nuclei (%) [6]: 57% and 51%
Population Hoechst High Intensity Objects (%) [6]: 9% and 11%
Population Membrane Permeable-Phenotype (%) [6]: 40% and 39%
Population Mitochondria Different-Phenotype (%) [6]: 2% and 1%
Population Mitotic Cells (%) [6]: 57% and 75%
Population Normal (%) [6]: 90% and 88%
Population Pyknosed Nuclei (%) [6]: 23% and 20%
Population Tubulin-Different-Phenotype (%) [6]: 33% and 29%
Total Cell Count [6]: 268 and 338

C=CC(=O)Nc1cccc(C)c1Nc1ncc2cc(-c3c(Cl)c(OC)cc(OC)c3Cl)ccc2n1
Population Apoptotic (%) [1]: 30% and 35%
Population Fragmented Nuclei (%) [1]: 11% and 9%
Population Healthy Nuclei (%) [1]: 73% and 66%
Population Hoechst High Intensity Objects (%) [1]: 0%
Population Membrane Permeable-Phenotype (%) [1]: 4%
Population Mitochondria Different-Phenotype (%) [1]: 0% and 1%
Population Mitotic Cells (%) [1]: 69% and 64%
Population Normal (%) [1]: 100% and 99%
Population Pyknosed Nuclei (%) [1]: 14% and 23%
Population Tubulin-Different-Phenotype (%) [1]: 12% and 9%
Total Cell Count [1]: 248 and 242
Population Apoptotic (%) [2]: 60% and 47%
Population Fragmented Nuclei (%) [2]: 35% and 15%
Population Healthy Nuclei (%) [2]: 40% and 60%
Population Membrane Permeable-Phenotype (%) [2]: 0% and 8%
Population Mitochondria Different-Phenotype (%) [2]: 1% and 4%
Population Mitotic Cells (%) [2]: 40% and 52%
Population Normal (%) [2]: 71% and 100%
Population Pyknosed Nuclei (%) [2]: 24% and 23%
Population Tubulin-Different-Phenotype (%) [2]: 17% and 21%
Total Cell Count [2]: 202 and 201
Population Apoptotic (%) [3]: 48% and 60%
Population Fragmented Nuclei (%) [3]: 10% and 9%
Population Healthy Nuclei (%) [3]: 71%
Population Hoechst High Intensity Objects (%) [3]: 0%
Population Membrane Permeable-Phenotype (%) [3]: 3% and 5%
Population Mitochondria Different-Phenotype (%) [3]: 1%
Population Mitotic Cells (%) [3]: 51% and 40%
Population Normal (%) [3]: 99%
Population Pyknosed Nuclei (%) [3]: 17% and 19%
Population Tubulin-Different-Phenotype (%) [3]: 8% and 9%
Total Cell Count [3]: 245 and 232
Population Apoptotic (%) [4]: 71% and 63%
Population Fragmented Nuclei (%) [4]: 38% and 17%
Population Healthy Nuclei (%) [4]: 41% and 63%
Population Membrane Permeable-Phenotype (%) [4]: 0% and 1%
Population Mitochondria Different-Phenotype (%) [4]: 0% and 9%
Population Mitotic Cells (%) [4]: 28% and 36%
Population Normal (%) [4]: 60% and 100%
Population Pyknosed Nuclei (%) [4]: 20% and 19%
Population Tubulin-Different-Phenotype (%) [4]: 7% and 20%
Total Cell Count [4]: 283 and 188
Population Apoptotic (%) [5]: 61% and 67%
Population Fragmented Nuclei (%) [5]: 12%
Population Healthy Nuclei (%) [5]: 73%
Population Hoechst High Intensity Objects (%) [5]: 0%
Population Membrane Permeable-Phenotype (%) [5]: 3% and 5%
Population Mitochondria Different-Phenotype (%) [5]: 1% and 0%
Population Mitotic Cells (%) [5]: 38% and 32%
Population Normal (%) [5]: 100%
Population Pyknosed Nuclei (%) [5]: 13% and 14%
Population Tubulin-Different-Phenotype (%) [5]: 6% and 14%
Total Cell Count [5]: 243 and 214
Population Apoptotic (%) [6]: 83%
Population Fragmented Nuclei (%) [6]: 40% and 15%
Population Healthy Nuclei (%) [6]: 40% and 71%
Population Membrane Permeable-Phenotype (%) [6]: 1% and 4%
Population Mitochondria Different-Phenotype (%) [6]: 4%
Population Mitotic Cells (%) [6]: 16%
Population Normal (%) [6]: 52% and 100%
Population Pyknosed Nuclei (%) [6]: 18% and 12%
Population Tubulin-Different-Phenotype (%) [6]: 10% and 11%
Total Cell Count [6]: 309 and 189

Cl.Clc1ccc2nsnc2c1NC1=NCCN1 [TIZANIDINE HYDROCHLORIDE]
Population Apoptotic (%) [1]: 50% and 48%
Population Fragmented Nuclei (%) [1]: 10%
Population Healthy Nuclei (%) [1]: 62%
Population Hoechst High Intensity Objects (%) [1]: 0%
Population Membrane Permeable-Phenotype (%) [1]: 4% and 7%
Population Mitochondria Different-Phenotype (%) [1]: 0%
Population Mitotic Cells (%) [1]: 49% and 51%
Population Normal (%) [1]: 100%
Population Pyknosed Nuclei (%) [1]: 26% and 27%
Population Tubulin-Different-Phenotype (%) [1]: 10% and 5%
Total Cell Count [1]: 192 and 172
Population Apoptotic (%) [2]: 36%
Population Fragmented Nuclei (%) [2]: 16% and 15%
Population Healthy Nuclei (%) [2]: 68% and 70%
Population Hoechst High Intensity Objects (%) [2]: 0%
Population Membrane Permeable-Phenotype (%) [2]: 5% and 3%
Population Mitochondria Different-Phenotype (%) [2]: 3% and 1%
Population Mitotic Cells (%) [2]: 63%
Population Normal (%) [2]: 100%
Population Pyknosed Nuclei (%) [2]: 15% and 13%
Population Tubulin-Different-Phenotype (%) [2]: 14% and 8%
Total Cell Count [2]: 194 and 264
Population Apoptotic (%) [3]: 67% and 56%
Population Fragmented Nuclei (%) [3]: 9% and 13%
Population Healthy Nuclei (%) [3]: 60% and 57%
Population Hoechst High Intensity Objects (%) [3]: 0%
Population Membrane Permeable-Phenotype (%) [3]: 6%
Population Mitochondria Different-Phenotype (%) [3]: 1% and 0%
Population Mitotic Cells (%) [3]: 32% and 44%
Population Normal (%) [3]: 100%
Population Pyknosed Nuclei (%) [3]: 29% and 28%
Population Tubulin-Different-Phenotype (%) [3]: 14% and 8%
Total Cell Count [3]: 176 and 173
Population Apoptotic (%) [4]: 71% and 45%
Population Fragmented Nuclei (%) [4]: 12% and 14%
Population Healthy Nuclei (%) [4]: 71% and 72%
Population Hoechst High Intensity Objects (%) [4]: 0%
Population Membrane Permeable-Phenotype (%) [4]: 6% and 4%
Population Mitochondria Different-Phenotype (%) [4]: 3% and 1%
Population Mitotic Cells (%) [4]: 28% and 54%
Population Normal (%) [4]: 100% and 99%
Population Pyknosed Nuclei (%) [4]: 15% and 12%
Population Tubulin-Different-Phenotype (%) [4]: 12% and 8%
Total Cell Count [4]: 182 and 271
Population Apoptotic (%) [5]: 68% and 59%
Population Fragmented Nuclei (%) [5]: 11% and 15%
Population Healthy Nuclei (%) [5]: 71% and 63%
Population Hoechst High Intensity Objects (%) [5]: 0%
Population Membrane Permeable-Phenotype (%) [5]: 6% and 11%
Population Mitochondria Different-Phenotype (%) [5]: 0%
Population Mitotic Cells (%) [5]: 31% and 40%
Population Normal (%) [5]: 100% and 99%
Population Pyknosed Nuclei (%) [5]: 17% and 20%
Population Tubulin-Different-Phenotype (%) [5]: 12% and 3%
Total Cell Count [5]: 186 and 203
Population Apoptotic (%) [6]: 72% and 60%
Population Fragmented Nuclei (%) [6]: 13% and 12%
Population Healthy Nuclei (%) [6]: 70% and 78%
Population Hoechst High Intensity Objects (%) [6]: 0%
Population Membrane Permeable-Phenotype (%) [6]: 5% and 2%
Population Mitochondria Different-Phenotype (%) [6]: 0%
Population Mitotic Cells (%) [6]: 27% and 39%
Population Normal (%) [6]: 100% and 99%
Population Pyknosed Nuclei (%) [6]: 15% and 8%
Population Tubulin-Different-Phenotype (%) [6]: 8% and 2%
Total Cell Count [6]: 193 and 260

CCOC(=O)Nc1cc(-c2ccc(C)c(NS(C)(=O)=O)c2)nn2c(C)nnc12
Population Apoptotic (%) [2]: 56% and 50% and 58% and 35%
Population Fragmented Nuclei (%) [2]: 24% [middle of 4 runs]
Population Healthy Nuclei (%) [2]: 74% and 67% and 65% and 60%
Population Hoechst High Intensity Objects (%) [2]: 0%
Population Mitochondria Different-Phenotype (%) [2]: 4% and 3% and 1%
Population Mitotic Cells (%) [2]: 43% and 50% and 41% and 64%
Population Normal (%) [2]: 99% and 100%
Population Pyknosed Nuclei (%) [2]: 13% and 8%
Population Tubulin-Different-Phenotype (%) [2]: 52% and 63% and 54% and 62%
Total Cell Count [2]: 238 and 256 and 323 and 254
Population Apoptotic (%) [4]: 52% and 69% and 65% and 42%
Population Fragmented Nuclei (%) [4]: 33% and 20% and 21% and 34%
Population Healthy Nuclei (%) [4]: 58% and 68% and 66% and 56%
Population Hoechst High Intensity Objects (%) [4]: 0%
Population Membrane Permeable-Phenotype (%) [4]: 11% and 5% and 12%
Population Mitochondria Different-Phenotype (%) [4]: 7% and 4% and 2%
Population Mitotic Cells (%) [4]: 47% and 30% and 34% and 57%
Population Normal (%) [4]: 100%
Population Pyknosed Nuclei (%) [4]: 7% and 11% and 8%
Population Tubulin-Different-Phenotype (%) [4]: 57% and 33% and 29% and 43%
Total Cell Count [4]: 314 and 289 and 319 and 299
Population Apoptotic (%) [6]: 80% and 97% and 72%
Population Fragmented Nuclei (%) [6]: 16% and 27% and 31%
Population Healthy Nuclei (%) [6]: 71% and 60% and 67% and 52%
Population Hoechst High Intensity Objects (%) [6]: 0%
Population Membrane Permeable-Phenotype (%) [6]: 10% [middle of 4 runs]
Population Mitochondria Different-Phenotype (%) [6]: 1% and 9% and 3% and 8%
Population Normal (%) [6]: 100%
Population Pyknosed Nuclei (%) [6]: 12% and 16%
Population Tubulin-Different-Phenotype (%) [6]: 24% and 48% and 26% and 34%
Total Cell Count [6]: 248 and 265 and 292 and 250
